According to ChEMBL document CHEMBL5058577, “EUbOPEN Chemogenomics Library 2 (Multiplex)” (2022):

Test system: HEK-293T
Assay: Multiplex assay against HEK293T
Type: toxicity, cell-based
Settings: human
In short: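 Live cells were stained at seeding with Hoechst33342, BioTracker Green Microtubule Cytoskeleton Dye, MitoTracker Red and Annexin V Alexa Fluor 680, then imaged on a CQ1 microscope at 37°C and 5% CO2 after compound addition. CellPathfinder machine-learning gating split cells into Hoechst high-intensity objects or normal cells. Normal cells were split into healthy, pyknosed or fragmented nuclei, and pyknosed cells into mitotic or apoptotic. Tubulin, mitochondrial-mass and membrane-permeability phenotypes are per cents of healthy-nucleus cells.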

[1] = 12 h, 1 µM, compound concentration 1 uM, replicate 1
[2] = 12 h, 1 µM, compound concentration 1 uM, replicate 2
[3] = 12 h, 10 µM, compound concentration 10 uM, replicate 1
[4] = 12 h, 10 µM, compound concentration 10 uM, replicate 2
[5] = 24 h, 1 µM, compound concentration 1 uM, replicate 1
[6] = 24 h, 1 µM, compound concentration 1 uM, replicate 2
[7] = 24 h, 10 µM, compound concentration 10 uM, replicate 1
[8] = 24 h, 10 µM, compound concentration 10 uM, replicate 2
[9] = 48 h, 1 µM, compound concentration 1 uM, replicate 1
[10] = 48 h, 1 µM, compound concentration 1 uM, replicate 2
[11] = 48 h, 10 µM, compound concentration 10 uM, replicate 1
[12] = 48 h, 10 µM, compound concentration 10 uM, replicate 2

## O=C(CCCc1ccccc1)Nc1nc2ccccc2c(=O)s1
[1]
  Population Apoptotic (%): 30%
  Population Fragmented Nuclei (%): 4%
  Population Healthy Nuclei (%): 83%
  Population Hoechst High Intensity Objects (%): 6%
  Population Membrane Permeable-Phenotype (%): 0%
  Population Mitochondria Different-Phenotype (%): 37%
  Population Mitotic Cells (%): 70%
  Population Normal (%): 93%
  Population Pyknosed Nuclei (%): 11%
  Population Tubulin-Different-Phenotype (%): 32%
  Total Cell Count: 372
[2]
  Population Apoptotic (%): 43%
  Population Fragmented Nuclei (%): 7%
  Population Healthy Nuclei (%): 74%
  Population Hoechst High Intensity Objects (%): 13%
  Population Mitochondria Different-Phenotype (%): 63%
  Population Mitotic Cells (%): 56%
  Population Normal (%): 86%
  Population Pyknosed Nuclei (%): 17%
  Population Tubulin-Different-Phenotype (%): 36%
  Total Cell Count: 267
[3]
  Population Apoptotic (%): 30%
  Population Fragmented Nuclei (%): 10%
  Population Healthy Nuclei (%): 80%
  Population Hoechst High Intensity Objects (%): 9%
  Population Membrane Permeable-Phenotype (%): 0%
  Population Mitochondria Different-Phenotype (%): 47%
  Population Mitotic Cells (%): 69%
  Population Normal (%): 90%
  Population Pyknosed Nuclei (%): 9%
  Population Tubulin-Different-Phenotype (%): 27%
  Total Cell Count: 555
[4]
  Population Apoptotic (%): 44%
  Population Fragmented Nuclei (%): 7%
  Population Healthy Nuclei (%): 74%
  Population Hoechst High Intensity Objects (%): 27%
  Population Mitochondria Different-Phenotype (%): 68%
  Population Mitotic Cells (%): 55%
  Population Normal (%): 72%
  Population Pyknosed Nuclei (%): 17%
  Population Tubulin-Different-Phenotype (%): 26%
  Total Cell Count: 371
[5]
  Population Apoptotic (%): 20%
  Population Fragmented Nuclei (%): 8%
  Population Healthy Nuclei (%): 81%
  Population Hoechst High Intensity Objects (%): 5%
  Population Membrane Permeable-Phenotype (%): 1%
  Population Mitochondria Different-Phenotype (%): 21%
  Population Mitotic Cells (%): 79%
  Population Normal (%): 94%
  Population Pyknosed Nuclei (%): 10%
  Population Tubulin-Different-Phenotype (%): 15%
  Total Cell Count: 538
[6]
  Population Apoptotic (%): 45%
  Population Fragmented Nuclei (%): 9%
  Population Healthy Nuclei (%): 78%
  Population Hoechst High Intensity Objects (%): 8%
  Population Membrane Permeable-Phenotype (%): 0%
  Population Mitochondria Different-Phenotype (%): 38%
  Population Mitotic Cells (%): 54%
  Population Normal (%): 91%
  Population Pyknosed Nuclei (%): 12%
  Population Tubulin-Different-Phenotype (%): 13%
  Total Cell Count: 370
[7]
  Population Apoptotic (%): 33%
  Population Fragmented Nuclei (%): 10%
  Population Healthy Nuclei (%): 80%
  Population Hoechst High Intensity Objects (%): 6%
  Population Membrane Permeable-Phenotype (%): 0%
  Population Mitochondria Different-Phenotype (%): 38%
  Population Mitotic Cells (%): 66%
  Population Normal (%): 93%
  Population Pyknosed Nuclei (%): 9%
  Population Tubulin-Different-Phenotype (%): 29%
  Total Cell Count: 661
[8]
  Population Apoptotic (%): 52%
  Population Fragmented Nuclei (%): 8%
  Population Hoechst High Intensity Objects (%): 24%
  Population Mitochondria Different-Phenotype (%): 47%
  Population Mitotic Cells (%): 47%
  Population Normal (%): 75%
  Population Pyknosed Nuclei (%): 11%
  Population Tubulin-Different-Phenotype (%): 20%
  Total Cell Count: 444
[9]
  Population Apoptotic (%): 20%
  Population Fragmented Nuclei (%): 11%
  Population Healthy Nuclei (%): 82%
  Population Hoechst High Intensity Objects (%): 2%
  Population Membrane Permeable-Phenotype (%): 1%
  Population Mitochondria Different-Phenotype (%): 15%
  Population Mitotic Cells (%): 79%
  Population Normal (%): 97%
  Population Pyknosed Nuclei (%): 6%
  Population Tubulin-Different-Phenotype (%): 11%
  Total Cell Count: 820
[10]
  Population Apoptotic (%): 38%
  Population Fragmented Nuclei (%): 10%
  Population Healthy Nuclei (%): 80%
  Population Hoechst High Intensity Objects (%): 4%
  Population Membrane Permeable-Phenotype (%): 0%
  Population Mitochondria Different-Phenotype (%): 28%
  Population Mitotic Cells (%): 61%
  Population Normal (%): 95%
  Population Pyknosed Nuclei (%): 8%
  Population Tubulin-Different-Phenotype (%): 13%
  Total Cell Count: 534
[11]
  Population Apoptotic (%): 22%
  Population Fragmented Nuclei (%): 14%
  Population Healthy Nuclei (%): 79%
  Population Hoechst High Intensity Objects (%): 4%
  Population Membrane Permeable-Phenotype (%): 0%
  Population Mitochondria Different-Phenotype (%): 21%
  Population Mitotic Cells (%): 77%
  Population Normal (%): 95%
  Population Pyknosed Nuclei (%): 6%
  Population Tubulin-Different-Phenotype (%): 16%
  Total Cell Count: 984
[12]
  Population Apoptotic (%): 68%
  Population Fragmented Nuclei (%): 13%
  Population Healthy Nuclei (%): 77%
  Population Hoechst High Intensity Objects (%): 11%
  Population Membrane Permeable-Phenotype (%): 1%
  Population Mitochondria Different-Phenotype (%): 30%
  Population Mitotic Cells (%): 31%
  Population Normal (%): 88%
  Population Pyknosed Nuclei (%): 9%
  Total Cell Count: 567
